According to the EternaBench riboswitch data:

Legend:
MS2 coat protein [1] = test: apparent Kd, MS2 coat protein; higher = weaker binding; RNA-MaP array; tryptophan 2.4 mM where present
How it was run: (§1)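 SNAP-549-labelled MS2 coat protein, doubled from 0.7 or 1.5 nM to 3 µM, was titrated over designs transcribed by stalled E. coli RNA polymerase on Illumina sequencing-chip clusters. Titrations were run without and then with constant ligand in 100 mM Tris-HCl pH 7.5, 80 mM KCl, 4 mM MgCl2, BSA, DTT, yeast tRNA and Tween-20. The apparent Kd is the median of filtered per-cluster fits to green signal normalised to red-channel RNA signal and control-cluster median Fmax.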

MS2 coat protein [2] = test: apparent Kd, MS2 coat protein; higher = weaker binding; RNA-MaP array; theophylline 2 mM where present
How it was run: as §1

[3] = designed as: OFF switch for tryptophan, no ligand
[4] = ligand present: tryptophan, designed as: OFF switch for tryptophan
[5] = designed as: ON switch for tryptophan, no ligand
[6] = ligand present: tryptophan, designed as: ON switch for tryptophan
[7] = designed as: ON switch for theophylline, no ligand
[8] = ligand present: theophylline, designed as: ON switch for theophylline

Sequence | apparent Kd (MS2 coat protein [1]; [3]) | apparent Kd (MS2 coat protein [1]; [4]) | apparent Kd (MS2 coat protein [1]; [5]) | apparent Kd (MS2 coat protein [1]; [6]) | also measured
AAACAUGAGGCGGCCGCCACUGUAUGAACAUGAGGAUCACCCAUGUAUGUACCCAUGUGUGUACACAGGACCGGGCCAUGUGGAU | 28.1 nM | 19.9 nM | – | – | –
AACAUACAAUAUUAGGUGGAUAUAAGGCGGCGAGGACCGGUACGGCCGCCACUCGCGUACAUGAGGAUCACCCAUGUCUGAAACU | – | – | 20.4 nM | 23.5 nM | –
AACAUGAGGAUCACCCAUGUACAUUUCGAUCGAGGACCGGUACGGCCGCCACUCGAAAACAUGAGGAUCACCCAUGUUCAACAGG | – | – | 296 nM | 184 nM | –
AACAUGAGGAUCACCCAUGUGUCCUCGAAACGAGGACCGGUACGGCCGCCACUCGAAUAAGGUGUUGACGAAAAGUCAGCACCAA | 274 nM | 501 nM | – | – | –
AACAUGAGGAUCACCCAUGUGUCCUCGAAACGAGGACCGGUACGGCCGCCACUCGACGUAUGUUGACGAAAAGUCAGCAUACGAA | 281 nM | 885 nM | – | – | –
AACUUCGCAUAGGAAAACUAUGUGAAGAAUCGAGGACCGGUACGGCCGCCACUCGUCCUCAACAUGAGGAUCACCCAUGUAAUAA | 18.9 nM | 34.8 nM | – | – | –
AAUAAUAUCCUCAUGUGAGUCGUACCGUAACGAGGACCGGUACGGCCGCCACUCGAACAUGAGGAUCACCCAUGUAGGUACGACA | – | – | 207 nM | 99.7 nM | –
AAUAUAAUAGACUCGUUUUAGUAUUUGGAACGAGGACCGGUACGGCCGCCACUCGUGAUUUACAUGAGGAUCACCCAUGUUAGCA | – | – | 14.7 nM | 13.1 nM | –
ACAUGAGGAUCACCCAUGUGAAGCAGGGUACGAGGACCGGUACGGCCGCCACUCGAACAUUAUAACGAGUGAAUGGCAACGAUGU | 11.9 nM | 14.2 nM | – | – | –
ACCUGCGUUUGAUUCUAUCAGACGCAGGUUCGAGGACCGGUACGGCCGCCACUCGGACAUGAGGAUCACCCAUGUUUGACAUGGG | 64.5 nM | 211 nM | – | – | –
ACGACGGCUGCGGCCGCCACUGUACAUGAGGAUCACCCAUGUGUAGUAAUUGGGACCCUGUGUUACAGGACCGGGUAGUUGAUUA | 34.6 nM | 69.9 nM | – | – | –
AGACUUCGCAUAGGAAAACUAUGUGAAGUCCGAGGACCGGUACGGCCGCCACUCGUCCUCACAUGAGGAUCACCCAUGUAAAUAA | 22.2 nM | 29.1 nM | – | – | –
AGAUUCGACACGGCCGCCACUCGUGACGGAUUUCCGAGUGUCGAACAUGAGGAUCACCCAUGUACGAGGACCGGGUGUUGAGUCU | 74.7 nM | 499 nM | – | – | –
AGAUUCGACACGGCCGCCACUUUCAGUGGCUGGUCACAUGGUGCACAUGAGGAUCACCCAUGUGGAAGGACCGGGUGUUGAGUCU | 28 nM | 91.9 nM | – | – | –
AGCCACUCGAGUGAUCCUCACGAGUGGCUACGAGGACCGGUACGGCCGCCACUCGAAUUAACAUGAGGAUCACCCAUGUAAUCAU | – | – | 31.5 nM | 111 nM | –
AUAAAUAAUAAAUAAAAUAAAAUGGGUGAACGAGGACCGGUACGGCCGCCACUCGGACAUGAGGAUCACCCAUGUCCAUGUGAAA | 19.5 nM | 46.1 nM | – | – | –
AUACAUGAGGAUCACCCAUGUGAUGGCCGGCGAGGACCGGUACGGCCGCCACUCGUGAUCCGUCCUGAAAGCAAAGCUCUCAACA | – | – | 47.2 nM | 91.2 nM | –
AUAUAUACAUGAGGAUCACCCAUGUUAUUUCGAGGACCGGUACGGCCGCCACUCGAUAGAGUGGAAGUAACAUUUGUUAGAUGAU | – | – | 15.7 nM | 15.4 nM | –
AUUAAUAAUAUGUAGACGGCGGAGACGAGACGAGGACCGGUACGGCCGCCACUCGUGUUAGUUAACAUGAGGAUCACCCAUGUUA | – | – | 12.5 nM | 12.8 nM | –
CCUAUGCAGUCGGCCGCCACUGAUAACGUUAUCGUUACCUCAGAAACAUGAGGAUCACCCAUGUACAGGACCGGGACUGUAUAGG | 12.8 nM | 15.3 nM | – | – | –
CGAGUAAGAACAAUCGAAUAACGGUUUUCGCGAGGACCGGUACGGCCGCCACUCGUGUGAUAUCACACAUGAGGAUCACCCAUGU | – | – | 80.2 nM | 41.2 nM | –
CGCCACUCGAGUGAUCCUCACGAGUGGCUACGAGGACCGGUACGGCCGCCACUCGAAUUAACAUGAGGAUCACCCAUGUAAUCUA | – | – | 56.7 nM | 27.7 nM | –
GCACUACAUGAGGAUCACCCAUGUGCAGAUACCAGAGGUGUAUGCCUCCCUUGGCAGCUGAGUAGCUCUGGAGGCCUAUUGGUUU | – | – | – | – | apparent Kd (MS2 coat protein [2]; [7]): 15 nM; apparent Kd (MS2 coat protein [2]; [8]): 19.1 nM
GCUGUAAGUGCAGAUACCAGCAAGUGAUAUUUCAUAUGACAUGAGGAUCACCCAUGUAACUGCCCUUGGCAGCUGCACUUACAGC | – | – | – | – | apparent Kd (MS2 coat protein [2]; [7]): 213 nM; apparent Kd (MS2 coat protein [2]; [8]): 24.9 nM
GCUUGGGUGGCACAGCCCUGGCAGUGCGAUACCAGCACGGUAACGUGCCCUUGGCAGCGCACAUGAGGAUCACCCAUGUGGUGCG | – | – | – | – | apparent Kd (MS2 coat protein [2]; designed as: OFF switch for theophylline, no ligand): 69.5 nM; apparent Kd (MS2 coat protein [2]; ligand present: theophylline, designed as: OFF switch for theophylline): 345 nM
GGUGAUCCGUAUCACCGGAUCACCGGUGAUACCAGCAUCGAAAGAUGCCCUUGGCAGCACCAACAUGAGGAUCACCCAUGUAAUA | – | – | – | – | apparent Kd (MS2 coat protein [2]; [7]): 165 nM; apparent Kd (MS2 coat protein [2]; [8]): 26.4 nM
